This is an account of results in ChEMBL document CHEMBL1125731, “2,3-Dihydrobenzofuran analogues of hallucinogenic phenethylamines” (J Med Chem, 1991).

Broadly, the Hill coefficient is the slope factor of the fitted curve. The term Ki denotes the dissociation constant of the complex between target and ligand, obtained from inhibition or displacement. A low value points to higher affinity.

Series [1] relates to Rattus norvegicus. Nature of the series: Percent of animals selecting drug liver was determined at a dose of 16.28 intraperitoneally. (No. of animals disrupted:1). Format: functional. In a few lines:
(§1)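 Male Sprague-Dawley rats (~200 g) were kept at ~80% free-feeding weight and trained on FR-50 to discriminate LSD tartrate (0.08 mg/kg ip) from saline. Test drug was given ip in saline 30 min before a session lasting until 50 responses or 5 min, unreinforced. Rats failing to make 50 responses were scored disrupted. At least eight rats were tested per dose.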

A short description of series [2]: Hill coefficient as determined. In a few lines:
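Rat prefrontal cortex homogenate incubated in triplicate with 0.25 nM [125I]-(R)-DOI (2000 Ci/mmol) and varying displacer concentrations, 37 °C for 15 min. The radioligand K_D was 1.34 nM. Binding curves were fitted by computer analysis. Protein was measured by Bradford.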

Series [3] has as its system Rattus norvegicus. In words: Percent of animals selecting drug liver was determined at a dose of 8.14 intraperitoneally. (No. of animals disrupted:1). It is filed as functional. The gist of the method: as §1
The test system of series [4] is Rattus norvegicus. In words: Percent of animals selecting drug liver was determined at a dose of 40.70 intraperitoneally. (No. of animals disrupted:4). Format: functional. In a few lines: as §1
For series [5], the system named is Rattus norvegicus. Nature of the series: Percent of animals selecting drug liver was determined at a dose of 32.56 intraperitoneally. (No. of animals disrupted:1). It is filed as functional. In a few lines: as §1
Series [6] relates to Rattus norvegicus. In words: Percent of animals selecting drug liver was determined at a dose of 4.07 intraperitoneally. ( No. of animals disrupted:0). It is filed as functional. The gist of the method: as §1
Series [7] addresses Serotonin 2 (5-HT2) receptor (Rattus norvegicus, UniProt P30994+P08909+P14842). In words: Compound was evaluated for its ability to displace 0.25 nM [125I](R)-DOI from binding sites in rat frontal cortex. It is filed as tissue-based.
Series [8] relates to Rattus norvegicus. Nature of the series: Percent of animals selecting drug liver was determined at a dose of 10.19 intraperitoneally. (No. of animals disrupted:0). It is filed as functional. The gist of the method:
as §1

For series [9], the system named is Rattus norvegicus. In words: Percent of animals selecting drug liver was determined at a dose of 2.03 intraperitoneally. (No. of animals disrupted:0). Format: functional. In a few lines:
as §1

Series [10] has as its system Rattus norvegicus. Nature of the series: Percent of animals selecting drug liver was determined at a dose of 8.16 intraperitoneally. (No. of animals disrupted:0). Format: functional. The gist of the method:
as §1

For series [11], the system named is Rattus norvegicus. Nature of the series: Percent of animals selecting drug liver was determined at a dose of 12.16 intraperitoneally. (No. of animals disrupted:1). Format: functional. In a few lines:
as §1

Series [12] deals with Rattus norvegicus. In words: Percent of animals selecting drug liver was determined at a dose of 2.03 intraperitoneally. (No. of animals disrupted:1). It is filed as functional. The gist of the method:
as §1

The test system of series [13] is Rattus norvegicus. In words: Percent of animals selecting drug liver was determined at a dose of 0.51 intraperitoneally. (No. of animals disrupted:0). Format: functional. The gist of the method: as §1
Series [14] deals with Rattus norvegicus. Nature of the series: Percent of animals selecting drug liver was determined at a dose of 1.02 intraperitoneally. (No. of animals disrupted:0). Format: functional. In a few lines: as §1
Series [15] relates to Rattus norvegicus. Nature of the series: Percent of animals selecting drug liver was determined at a dose of 0.25 intraperitoneally. (No. of animals disrupted:0). Format: functional. The gist of the method: as §1
The subject of series [16] is Rattus norvegicus. In words: Percent of animals selecting drug liver was determined at a dose of 2.03 intraperitoneally. (No. of animals disrupted:2). Format: functional. The gist of the method:
as §1

For series [17], the system named is Rattus norvegicus. In words: Percent of animals selecting drug liver was determined at a dose of 1.01 intraperitoneally. (No. of animals disrupted:0). Format: functional. The gist of the method: as §1

On to `COc1ccc(OC)c(CC(C)N)c1` (stereo not given), for which the SDL in [1] is recorded as 50%; in series [3], 38%; in [4], 63%; in series [5], 63%; in series [6], 38%. Moreover, the Hill coefficient in series [2] turned out to be 0.92.

As for `COc1cc2c(cc1CC(C)N)OCC2` (stereo not given), the Hill coefficient in [2] is 0.91. The same molecule gave an inhibitory constant (Ki) in series [7] of 388 nM.

As for `COc1ccc2c(c1CC(C)N)CCO2` (stereo not given), the SDL in [8] amounted to 63%; in [9], 25%; in series [10], 50%; in series [11] it was 88%. In series [2], this molecule came in with a Hill coefficient of 0.93. Also, the Ki in [7] worked out at 146 nM.

For the molecule `COc1cc(CC(C)N)c(OC)cc1C` (stereo not given) [DOM], the SDL turned out to be 88% in [12], 13% in series [13] and 75% in series [14]. In addition, in series [2], the Hill coefficient amounted to 0.89.

With `COc1cc(Br)c2c(c1CC(C)N)CCO2` (stereo not given), the SDL in [15] is 25%; in series [16] it was 88%; in [13], 38%; in [17], 75%. In series [2], this molecule came in with a Hill coefficient of 1.06. The Ki in [7] is listed as 3.1 nM.

For the molecule `COc1cc(CC(C)N)c(OC)cc1Br` (stereo not given) [BROLAMFETAMINE], in [2], the Hill coefficient came out at 1.09.
